As usually defined, the IC50 is the concentration that inhibits the measured activity by half. A word on the pIC50: it is the IC50 on a negative log10 scale, so that one unit is a factor of ten. As a reminder, the half-life is the time needed for the level to fall by half in the phase considered. As a reminder, the bioavailability is dose-corrected exposure relative to a reference, in per cent. Low values mean little systemic uptake, high ones much systemic uptake.

Results on 24 compounds are retold here after ChEMBL document CHEMBL4354806, “Discovery of an Orally Bioavailable Pan αv Integrin Inhibitor for Idiopathic Pulmonary Fibrosis” (J Med Chem, 2019).

One data set deals with Integrin alpha-V/beta-6 (Homo sapiens, UniProt P06756+P18564). The data set can be described thus: Inhibition of recombinant human integrin alphaV (31 to 992 residues) beta6 (22 to 707 residues) expressed in CHO cells preincubated for 15 mins followed by Cy3B-RGD probe addition and measured after 2 hrs by fluorescence polarization assay. A digest of the protocol:
(§1)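 Soluble purified human integrins from CHO cells, with 1 nM Cy3B-RGD probe, in 25 mM HEPES, 150 mM NaCl, 1 mM CHAPS, pH 7.4, at 20-22 °C. Final protein and cation: αvβ3 1 nM with 0.4 mM MgCl₂; αvβ5 4 nM with 0.1 mM MnCl₂; αvβ6 8 nM with MgCl₂; αvβ8 8 nM with MnCl₂. Read-out was polarization. pIC50 is mean ± SEM over test occasions.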
For orientation: Fluorescence polarisation rises when a labelled molecule tumbles more slowly, as on binding a larger partner.

Data set [1] is described as follows: Inhibition of recombinant human integrin alphaV (31 to 992 residues) beta5 (24 to 719 residues) expressed in CHO cells preincubated for 15 mins followed by Cy3B-RGD probe addition and measured after 2 hrs by fluorescence polarization assay. The procedure, abridged: as §1
Data set [2] in a line: Inhibition of recombinant human integrin alphaV (31 to 992 residues) beta8 (43 to 684 residues) expressed in CHO cells preincubated for 15 mins followed by Cy3B-RGD probe addition and measured after 2 hrs by fluorescence polarization assay. A digest of the protocol:
as §1

In the next data set the target is Integrin alpha-V/beta-3 (Homo sapiens, UniProt P05106+P06756). Put plainly: Inhibition of recombinant human integrin alphaV (31 to 992 residues) beta3 (27 to 718 residues) expressed in CHO cells preincubated for 15 mins followed by Cy3B-RGD probe addition and measured after 2 hrs by fluorescence polarization assay. The procedure, abridged: as §1
The nature of data set [3]: Clearance in CD rat at 1 mg/kg, iv and 1 mg/kg, po measured up to 24 hrs by LC-MS/MS analysis. The class given is ADME, organism-based. The following applies: in vivo. A digest of the protocol:
(§2)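 Two male CD rats per arm. IV: 1 mg/kg bolus via femoral vein in DMSO:PEG200:water (5:45:50). PO: 1 mg/kg by gavage in 0.5% methyl cellulose/0.2% Tween 80. Blood was taken by tail-vein cannula to 7 h and by venipuncture to 24 h. Plasma was extracted with acetonitrile plus internal standard, and drug measured by LC-MS/MS.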

A short description of data set [4]: Volume of distribution at steady state in CD rat at 1 mg/kg, iv and 1 mg/kg, po measured up to 24 hrs by LC-MS/MS analysis. The class given is ADME, organism-based. The following applies: in vivo, read-out: Vdss. The procedure, abridged: as §2
The nature of data set [5]: Permeability of the compound in pH 7.4 phosphate buffer measured after 3 hrs by artificial membrane permeability assay based LC-MS analysis. The class given is ADME. The following applies: PAMPA, read-out: permeability. A digest of the protocol: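 Bilayer of 1.8% egg phosphatidylcholine and 1% cholesterol in n-decane on filter inserts. Phosphate buffer was 50 mM Na₂HPO₄ with 0.5% hydroxypropyl-β-cyclodextrin, pH 7.4. Compound was added to the donor (bottom) well and incubated 3 h at room temperature. Donor and acceptor concentrations were measured by liquid chromatography.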
A general note: In PAMPA a lipid-coated filter parts donor from acceptor wells.

The nature of data set [6]: Half life in CD rat at 1 mg/kg, iv and 1 mg/kg, po measured up to 24 hrs by LC-MS/MS analysis. The class given is ADME, organism-based. The following applies: in vivo. A digest of the protocol: as §2
A short description of data set [7]: Oral bioavailability in CD rat at 1 mg/kg administered via gavage up to 24 hrs by LC-MS/MS analysis. The following applies: in vivo. The class given is ADME, organism-based. The procedure, abridged: as §2

`O=C(O)C[C@H](Nc1ccc(OCCc2ccc3c(n2)NCCC3)nn1)c1cccc(Cl)c1`: the half-inhibitory concentration (IC50) at Integrin alpha-V/beta-6 was 6.31 nM; at Integrin alpha-V/beta-3, 0.794 nM. Also, the values for the pIC50 in data set [1] and in data set [2] were 8.9 and 8.1, respectively.

For `O=C(O)CC(Nc1cnc(OCCc2ccc3c(n2)NCCC3)cn1)c1ccc(Cl)cc1` (racemic), the values for the IC50 on Integrin alpha-V/beta-6 and on Integrin alpha-V/beta-3 were 19500 nM and 12600 nM, respectively. For the same compound, the pIC50 in [1] is recorded as 4.9; in [2], 4.5.

`O=C(O)CC(Nc1cnc(OCCc2ccc3c(n2)NCCC3)nc1)c1ccc(Cl)cc1` (racemic): the IC50 on Integrin alpha-V/beta-6 was 251 nM; at Integrin alpha-V/beta-3, 7.94 nM. The pIC50 in [1] worked out at 8.2; in [2], 6.1.

As for `O=C(O)CC(Nc1ncc(OCCc2ccc3c(n2)NCCC3)cn1)c1ccc(Cl)cc1` (racemic), the IC50 was 126 nM on Integrin alpha-V/beta-6 and 1.26 nM on Integrin alpha-V/beta-3. The figures for the pIC50 in data set [1] and in data set [2] were 9 and 7.2, respectively.

In turn, `O=C(O)CC(Nc1ccc(OCCc2ccc3c(n2)NCCC3)cn1)c1cccc(C2CC2)c1` (racemic) displayed a clearance in data set [3] of 8 mL/min/kg. Besides, the IC50 on Integrin alpha-V/beta-6 was 15.8 nM; at Integrin alpha-V/beta-3, 3.98 nM. Further, the pIC50 is on record as 8.4 in [1] and 7.4 in data set [2]. The Vd in [4] is 0.5 L/kg. Further, the Papp at 3 h in data set [5] was found to be 8 ×10⁻⁶ cm/s. The compound further had a half-life in [6] of 1.8 h. Moreover, the bioavailability in [7] was 98%.

In the case of `O=C(O)CC(Nc1ccc(OCCc2ccc3c(n2)NCCC3)cc1)c1cccc(F)c1` (racemic), the IC50 on Integrin alpha-V/beta-6 was 100 nM; on Integrin alpha-V/beta-3, 2 nM. For the same compound, the pIC50 in [1] was 8.8; in data set [2], 6.4.

For `O=C(O)CC(Nc1ccc(OCCc2ccc3c(n2)NCCC3)nn1)c1cccc(Cl)c1` (racemic), the IC50 at Integrin alpha-V/beta-6 was 20 nM; on Integrin alpha-V/beta-3 it was 3.16 nM. For the same compound, the values for the negative-log IC50 (pIC50) in data set [1] and in data set [2] were 8.5 and 7.6, respectively.

`O=C(O)CC(Nc1ccc(OCCc2ccc3c(n2)NCCC3)nc1)c1cccc(Cl)c1` (racemic): the results for the IC50 on Integrin alpha-V/beta-6 and on Integrin alpha-V/beta-3 were 398 nM and 12.6 nM, respectively. Besides, the results for the pIC50 in [1] and in data set [2] were 7.8 and 6, respectively.

For `O=C(O)CC(Nc1ccc(OCCc2ccc3c(n2)NCCC3)nc1)c1ccc(Cl)cc1` (racemic), the IC50 at Integrin alpha-V/beta-6 was 1000 nM; on Integrin alpha-V/beta-3 it was 39.8 nM. The pIC50 in data set [1] is 7.3; in data set [2], 5.6.

In the case of `O=C(O)CC(Nc1ccc(OCCc2ccc3c(n2)NCCC3)nn1)c1ccc(Cl)cc1` (racemic), the IC50 at Integrin alpha-V/beta-6 is 25.1 nM; at Integrin alpha-V/beta-3, 2 nM. Further, the pIC50 is listed as 8.5 in data set [1] and 7.5 in [2].

On to `O=C(O)CC(Nc1ccc(OCCc2ccc3c(n2)NCCC3)cn1)c1ccc(C(F)(F)F)cc1` (racemic), for which the IC50 was 79.4 nM on Integrin alpha-V/beta-6 and 7.94 nM at Integrin alpha-V/beta-3. Moreover, the pIC50 in data set [1] was determined as 8.1; in data set [2] it was 6.7.

Regarding `O=C(O)CC(Nc1ccc(OCCc2ccc3c(n2)NCCC3)cn1)c1cccc(Cl)c1` (racemic), the IC50 on Integrin alpha-V/beta-6 is 50.1 nM; on Integrin alpha-V/beta-3 it was 6.31 nM. In addition, the pIC50 in data set [1] is 8.2; in data set [2] it was 7.1.

On to `O=C(O)CC(Nc1ccc(OCCc2ccc3c(n2)NCCC3)cn1)c1cccc(CN2CCOCC2)c1` (racemic), for which the IC50 on Integrin alpha-V/beta-6 was 63.1 nM; on Integrin alpha-V/beta-3, 3.98 nM. In addition, the pIC50 was 8.5 in data set [1] and 7.2 in [2].

For the compound `O=C(O)CC(Nc1cnc(OCCc2ccc3c(n2)NCCC3)nc1)c1cccc(Cl)c1` (racemic), the figures for the IC50 at Integrin alpha-V/beta-6 and at Integrin alpha-V/beta-3 were 631 nM and 50.1 nM, respectively. Further, the pIC50 was determined as 7.3 in data set [1] and 5.6 in [2].

Regarding `O=C(O)CC(Nc1ccc(OCCc2ccc3c(n2)NCCC3)cn1)c1ccc(CN2CCOCC2)cc1` (racemic), the IC50 on Integrin alpha-V/beta-6 is 31.6 nM; at Integrin alpha-V/beta-3, 3.16 nM. Also, the pIC50 in data set [1] was found to be 8.2; in [2] it was 6.9.

For `O=C(O)CC(Nc1cnc(OCCc2ccc3c(n2)NCCC3)cn1)c1cccc(Cl)c1` (racemic), the half-inhibitory concentration (IC50) is 12600 nM on Integrin alpha-V/beta-6 and 5010 nM on Integrin alpha-V/beta-3. Further, the pIC50 was 5.3 in data set [1] and 4.9 in [2].

In the case of `O=C(O)CC(Nc1ccc(OCCc2ccc3c(n2)NCCC3)cn1)c1cccc(F)c1` (racemic), the figures for the IC50 at Integrin alpha-V/beta-6 and on Integrin alpha-V/beta-3 were 79.4 nM and 2.51 nM, respectively. Further, the pIC50 was 8.4 in [1] and 6.8 in [2].

Consider `O=C(O)C[C@@H](Nc1ccc(OCCc2ccc3c(n2)NCCC3)nn1)c1cccc(Cl)c1`, for which the IC50 was 794 nM on Integrin alpha-V/beta-6 and 158 nM at Integrin alpha-V/beta-3. Further, the pIC50 in data set [1] is 7.9; in [2] it was 5.7.

As for `O=C(O)CC(Cc1ccc(OCCc2ccc3c(n2)NCCC3)cc1)c1ccccc1` (racemic), the concentration for half-maximal inhibition (IC50) on Integrin alpha-V/beta-6 was 1260 nM; at Integrin alpha-V/beta-3, 2 nM. Further, the pIC50 in data set [1] was found to be 8.7; in data set [2], 5.8.

As to `O=C(O)CC(Nc1ccc(OCCc2ccc3c(n2)NCCC3)cn1)c1ccc(Cl)cc1` (racemic), the IC50 at Integrin alpha-V/beta-6 is 39.8 nM; on Integrin alpha-V/beta-3, 3.16 nM. Further, the negative-log IC50 (pIC50) in data set [1] is recorded as 8.4; in data set [2], 6.9.

As to `O=C(O)CC(Nc1ccc(OCCc2ccc3c(n2)NCCC3)cn1)c1ccc(Oc2ccccc2)cc1` (racemic), the IC50 at Integrin alpha-V/beta-6 was 12.6 nM; at Integrin alpha-V/beta-3, 2 nM. Moreover, the pIC50 worked out at 8.5 in [1] and 7.1 in [2].

`O=C(O)CC(Nc1ccc(OCCc2ccc3c(n2)NCCC3)cn1)c1cc(C2CC2)cc(C2CC2)c1` (racemic): the IC50 at Integrin alpha-V/beta-6 was 316 nM; on Integrin alpha-V/beta-3, 126 nM. For the same compound, the pIC50 in [1] worked out at 7; in data set [2] it was 6.9.

Regarding `O=C(O)CC(Nc1ncc(OCCc2ccc3c(n2)NCCC3)cn1)c1cccc(Cl)c1` (racemic), the IC50 on Integrin alpha-V/beta-6 was 158 nM; at Integrin alpha-V/beta-3 it was 5.01 nM. Also, the results for the pIC50 in data set [1] and in [2] were 8.3 and 6.6, respectively.

`O=C(O)CC(Nc1ccc(OCCc2ccc3c(n2)NCCC3)cn1)c1cccc(Br)c1` (racemic): the IC50 at Integrin alpha-V/beta-6 was 31.6 nM; at Integrin alpha-V/beta-3 it was 5.01 nM. Also, the pIC50 amounted to 8.4 in data set [1] and 7.2 in data set [2].
